Source: PubChem
Most compounds without a hit are left out; they make up all but 2.6% or so of the library.
INS-1E GSIS act = primary screen for activators of insulin secretion dependent on glucose, INS-1E cells, GLuc reporter luminescence; INS-1E GLuc reporter insulin secretion, 2-3 h; hit rate 0.61% among 370,000; activation, % at 16.6 µM; AID 743287;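 active means lowest replicate activation of at least 40%, so every replicate reaches that level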;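 further: 0% = median of neutral control wells and 100% = median of IBMX positive control wells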
E-sel inducer = E-selectin induction on HUVECs. activation, % at 7.58 µM. HUVEC E-selectin immunofluorescence imaging; normalized: neutral wells 0, TNF-alpha wells 100. AID 686992. hit rate 0.37% among 260,000. P16581;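 active means mean E-selectin-positive cell signal at least 10% of the positive control, reached in at least 60% of replicates, without over 20% cell loss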
Target sequence (P16581 whole entry, looked up): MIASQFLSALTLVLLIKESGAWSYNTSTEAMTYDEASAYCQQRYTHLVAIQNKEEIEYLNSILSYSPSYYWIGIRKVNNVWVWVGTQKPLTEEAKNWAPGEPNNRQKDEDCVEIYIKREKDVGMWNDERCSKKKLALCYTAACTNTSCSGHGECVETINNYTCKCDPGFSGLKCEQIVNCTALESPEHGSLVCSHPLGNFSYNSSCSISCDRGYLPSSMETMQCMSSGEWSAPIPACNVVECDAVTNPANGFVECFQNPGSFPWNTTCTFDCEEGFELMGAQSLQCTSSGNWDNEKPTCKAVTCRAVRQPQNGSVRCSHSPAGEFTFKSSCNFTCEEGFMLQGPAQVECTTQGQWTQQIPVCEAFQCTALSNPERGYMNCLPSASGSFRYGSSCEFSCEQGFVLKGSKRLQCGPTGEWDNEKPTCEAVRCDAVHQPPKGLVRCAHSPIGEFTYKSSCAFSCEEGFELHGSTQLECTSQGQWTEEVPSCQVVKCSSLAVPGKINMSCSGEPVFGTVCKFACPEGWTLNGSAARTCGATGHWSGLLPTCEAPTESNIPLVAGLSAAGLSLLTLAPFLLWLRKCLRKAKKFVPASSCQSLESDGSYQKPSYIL
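Read-out basis: % PE-positive cells; Test system: HUVEC primary endothelial cells; Technique: immunofluorescence imaging; Dosing: single-point compound dose.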
ERAP1 HTS inh = blocks human ERAP1 aminopeptidase activity; Q9NZ08; recombinant ERAP1, Leu-AMC fluorescence, 60 min; inhibition, % at 10.7 µM; hit rate 0.15% among 340,000; AID 652197;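 active means mean replicate inhibition of at least 30%, or all replicates individually reaching that 30% level; inactive means mean below 30% and not every replicate reaching it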;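 further: 0% = neutral control wells and 100% = L-leucinethiol positive control wells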
DENV2 CPE rescue = DENV2-induced cell death inhibition; DENV2-infected cells, cytopathic effect rescue, plate reader; CPE inhibition, % at 9.99 µM; hit rate 1.7% among 350,000; AID 651640; in the data active means CPE inhibition above about 20%, passing the limit was not always enough; tested in BHK-21 cells;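 further: 0% = median of neutral control wells and 100% = median of positive control wells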
miR122 inh = inhibitors of miR-122 in Huh7 cells | Huh7 miR-122 Renilla luciferase sensor, 48 h; neutral wells = 0, positive control = 100 | activation (reporter increase), % at 12.5 µM | hit rate 0.3% among 340,000 | AID 602342;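 active means mean replicate activation score at least 90 and every replicate individually at or above 90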;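 further: higher luciferase means less miR-122 activity so hits act as miR-122 inhibitors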
F508del corr = CFTR F508del correction in bronchial cells; CFBE cells, YFP halide quenching; stimulated with forskolin plus potentiator P3; % fluorescence drop versus neutral controls; activity (quench increase), % at 7.58 µM; hit rate 0.36% among 350,000; AID 720511;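 active means mean added fluorescence quench of at least 8% versus neutral control, with both replicates also reaching 8%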;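 further: cells transiently co-express mutant CFTR-F508del with the halide-sensitive YFP; corrector assay measuring rescue of mutant channel to the surface after 24 h compound exposure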
Starred values were filed as active, the others as inactive; ? = inconclusive; . = not tested or not shown; ! = repeats disagree; [ ] = dose if it differs, or a comment.

SMILES	INS-1E GSIS act	E-sel inducer	ERAP1 HTS inh	DENV2 CPE rescue	miR122 inh	F508del corr
O=C1N[C@@H](c2ccccc2)COCc2cn(nn2)CC[C@H]1Cc1ccc(-c2ccccc2)cc1	-4	.	.	.	.	.
CCC(=O)Nc1ccc2c(c1)C(=O)N(C)C[C@@H](OC)[C@H](C)CN(Cc1ccncc1)[C@@H](C)CO2	3	0	.	6	.	-1
O=C(Nc1ccc(F)cc1)N[C@H]1CC[C@H](CC(=O)N2CCCCC2)O[C@H]1CO	13	0	0	-4	.	0
FC(F)(F)c1cccc(-c2cc3nc(NCCCn4ccnc4)ccn3n2)c1	-14	0	5	-3	0	0
C[C@H]1CN([C@@H](C)CO)C(=O)c2cc(C#Cc3ccccc3F)cnc2O[C@H]1CN(C)C(=O)C1CCOCC1	-4	0	1	-11	-1[16.7 µM]	-3
CCN(C(=O)COC(=O)/C=C/c1ccco1)C1CCCCC1	-6	111*	1	8	.	0
CCNC(=O)C[C@H]1CC[C@H]2[C@@H](COC[C@H](O)CN2Cc2ccc(Cl)c(Cl)c2)O1	-7	0	2	109*	0[16.7 µM]	3
C/C=C/c1ccc([C@H]2[C@@H](CN(C)C(=O)C3CC3)N(C(=O)CC)[C@H]2CO)cc1	6	0	.	?	21[16.7 µM]	-1
CCCCNc1c(-c2ccc(-c3ccc(C(C)=O)cc3)c(OC)c2)nc2cc(C)ccn12	10	0	.	61*	4	0
C[C@H]1CN([C@@H](C)CO)C(=O)c2cccc(N(C)C)c2O[C@@H]1CN(C)C(=O)Nc1ccc2c(c1)OCO2	24	0	2	2	-11[16.7 µM]	-3
C[C@H]1CN([C@@H](C)CO)C(=O)c2cccc(NC(=O)NC3CCCCC3)c2O[C@@H]1CN(C)S(=O)(=O)c1ccc(Cl)cc1	-20	0	1	27*	-4[16.7 µM]	0
C[C@@H]1CN([C@@H](C)CO)S(=O)(=O)c2ccc(C#C[C@@H](C)O)cc2O[C@H]1CN(C)CC1CCCC1	9	0	-7	21*	14[16.7 µM]	1
CC(C)NC(=O)N(C)C[C@@H]1Oc2ccc(NC(=O)CCN3CCOCC3)cc2C(=O)N([C@@H](C)CO)C[C@H]1C	15	33*	2	-2	7[16.7 µM]	0
CN(C)CC(=O)Nc1ccc2c(c1)[C@@H]1C[C@H](CC(=O)NCc3cccnc3)O[C@@H](CO)[C@@H]1O2	7	0	0	0	0[16.7 µM]	1
COc1ccc(S(=O)(=O)N(C)C[C@@H]2Oc3ccc(NS(=O)(=O)c4c(C)noc4C)cc3C(=O)N([C@H](C)CO)C[C@H]2C)cc1	-6	-6	0	.	8[16.7 µM]	-2
CCCCn1nnnc1C1(C)CCC(=O)N1CCOc1ccccc1 (stereo not drawn)	10	0	17	66*	.	-1
CC1(C(=O)NCC2CCCCC2)CCN1CCc1ccccc1 (stereo not drawn)	80*	0	3	0	.	-2
Cc1ccc(S(=O)(=O)N2C[C@@H]3[C@H]4CC[C@H](C4)[C@@H]3[C@@H](C)[C@@H]2c2ccn([Si](C(C)C)(C(C)C)C(C)C)c2)cc1	-8	0	10	25*	-3	-1
O=C(CN(Cc1ccc(F)cc1)C(=O)CNS(=O)(=O)c1ccc(F)cc1)NCc1ccco1	19	30*	-1	1	-2	-1
COc1ccc(CCNC(=O)Cn2c(=O)oc3ccccc32)cc1OC	.	.	.	.	-1	.
CCCC/C=C/C(NC(=O)CCc1ccccc1)c1ccccc1 (stereo not drawn)	-32	.	0	12	-4	-6
C[C@H](CO)N1C[C@H](C)[C@@H](CN(C)Cc2cccnc2)Oc2cc(C#CC3CCCCC3)ccc2S1(=O)=O	-11	2	0	13	20[16.7 µM]	0
C[C@@H]1CN([C@@H](C)CO)C(=O)c2cccc(NC(=O)Nc3ccccc3)c2O[C@@H]1CN(C)S(=O)(=O)c1ccccc1	-21	-3	-2	2	-6[16.7 µM]	-2
O=C(C[C@H]1CC[C@H]2[C@@H](COC[C@H](O)CN2S(=O)(=O)c2ccccc2)O1)NCCN1CCCCC1	23	0	0	1	7[16.7 µM]	0
Cc1nn(C)cc1NC(=O)C[C@H]1CC[C@@H]2[C@H](COc3ccc(NC(=O)NC(C)C)cc3C(=O)N2C)O1	2	0	-1	33*	17[16.7 µM]	1
SMILES	INS-1E GSIS act	E-sel inducer	ERAP1 HTS inh	DENV2 CPE rescue	miR122 inh	F508del corr
COc1ccccc1NC(=O)N1CC(=O)N2[C@@H](CO)[C@H](c3ccc(C#Cc4ccc(F)cc4)cc3)[C@@H]2C1	-33	0	0	33*	.	0
COc1ccc(C(=O)N2C[C@@H]3[C@H](c4ccccc42)[C@H](CO)N3C(=O)c2ccc(F)cc2)cc1	-4	0	-1	6	12[16.7 µM]	6
O=C(/C=C/c1ccc(Cl)cc1)NC1CC2CCC1C2 (stereo not drawn)	5	35*	1	0	-2	-1
CC1CN(S(=O)(=O)c2ccc(C(=O)N3CCc4ccccc43)cc2)CC(C)O1 (stereo not drawn)	-5	0	2	12	-7	16*
CO[C@H]1CN(C)C(=O)c2cc(NS(=O)(=O)CC(F)(F)F)ccc2OC[C@@H](C)N(CCC(F)(F)F)C[C@@H]1C	-6	0	3	-5	10[16.7 µM]	-2
COc1ccc(S(=O)(=O)N(C)C[C@@H]2Oc3c(NC(=O)C4CCCCC4)cccc3C(=O)N([C@H](C)CO)C[C@@H]2C)cc1	1	0	0	20*	2[16.7 µM]	0
N#Cc1ccc(-c2ccc3c(c2)[C@H]2[C@H](CCN2C(=O)c2ccncc2)[C@H](CO)N3)cc1	-6	-1	.	.	-19[16.7 µM]	-1
C[C@H](CO)N1C[C@H](C)[C@H](CN(C)CC2CCCC2)Oc2ncc(C#Cc3ccccn3)cc2C1=O	-6	-2	.	.	-11[16.7 µM]	2
COC(=O)c1cccc(-n2sc3ccccc3c2=O)c1	.	.	86*	-3	-3	0
CN(C)CC(=O)Nc1ccc2c(c1)[C@@H]1C[C@@H](CC(=O)N3CCc4ccccc4C3)O[C@@H](CO)[C@@H]1O2	6	1	2	?	-3[16.7 µM]	0
Cc1cccc(N(C)c2cc(C)nc3nc(C)nn23)c1	-8	2	-1	29*	2	0
COC1=C/C(=C/c2c(N)n3cc(C)sc3nc2=O)C=CC1=O	4	-1	1	1	-1	.
